Activity calls are given as the source filed them. The rule behind the calls is not given here.
Key:
[1] = Uncoupling of electron transport protein complex in alkyl pyridine carbonyldithiocarbazates-stimulated rat liver mitochondria assessed as concentration required to 100% uncoupling
In short: (§1)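 Rat liver mitochondria were isolated by the Hogeboom method, with protein measured by Biuret. Protein varied by footnote, 1.33–2.12 mg/3.3 mL. Mitochondria in state 4 were kept in pH 7.2 medium (200 mM sucrose, 10 mM phosphate, 2 mM MgCl₂, 1 mM EDTA, 10 mM succinate, 1 μg rotenone). They were titrated with compound in Me₂SO, and O₂ uptake was read by Galvani electrode. The minimum concentration giving maximal respiration release was taken; values are means of ≥3 runs.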

[2] = species on record: Rattus norvegicus; test: Respiration rate of electron transport protein complex in rat liver mitochondria […] assessed as oxygen consumption at 1 uM in presence of ascorbate and TMPD
In short: (§2)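 Rat liver mitochondria at 3.0 mg protein in pH 7.4 medium (200 mM sucrose, 10 mM potassium phosphate, 2 mM MgCl₂, 1 mM EDTA), 25 °C. Substrate was 10 mM ascorbate plus 200 μM TMPD, with 2 μg rotenone. State 4 respiration was read as oxygen uptake on a Clark-type electrode.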

[3] = species on record: Rattus norvegicus; test: Respiration rate of electron transport protein complex in rat liver mitochondria […] assessed as oxygen consumption at 2 uM in presence of glutamate and malate
In short: (§3)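 Oxygen uptake by rat liver mitochondria (3.0 mg protein) was measured with a Clark-type electrode at 25 °C. Medium at pH 7.4 held 200 mM sucrose, 10 mM potassium phosphate, 2 mM MgCl₂ and 1 mM EDTA. Substrate was 10 mM glutamate plus 10 mM malate.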

[4] = species on record: Rattus norvegicus; test: Respiration rate of electron transport protein complex in rat liver mitochondria […] assessed as oxygen consumption at 1 uM in presence of glutamate and malate; in short: as §3
[5] = species on record: Rattus norvegicus; test: Respiration rate of electron transport protein complex in rat liver mitochondria […] assessed as oxygen consumption at 2 uM in presence of ascorbate and TMPD; in short: as §2
[6] = species on record: Rattus norvegicus; test: Respiration rate of electron transport protein complex in rat liver mitochondria […] assessed as oxygen consumption at 5 uM in presence of ascorbate and TMPD; in short: as §2
[7] = species on record: Rattus norvegicus; test: Respiration rate of electron transport protein complex in rat liver mitochondria […] assessed as oxygen consumption at 1 uM in presence of succinate
In short: (§4)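 State 4 respiration of rat liver mitochondria (3.0 mg protein, 25 °C) was followed with a Clark-type electrode. Medium was pH 7.4 with 200 mM sucrose, 10 mM potassium phosphate, 2 mM MgCl₂ and 1 mM EDTA. Substrate was 10 mM succinate with 1 μg rotenone.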

[8] = species on record: Rattus norvegicus; test: Respiration rate of electron transport protein complex in rat liver mitochondria […] assessed as oxygen consumption at 5 uM in presence of glutamate and malate; in short: as §3
[9] = species on record: Rattus norvegicus; test: Respiration rate of electron transport protein complex in rat liver mitochondria […] assessed as oxygen consumption at 2 uM in presence of succinate; in short: as §4
[10] = Uncoupling of electron transport protein complex in alkyl pyridine carbonyldithiocarbazates-stimulated rat liver mitochondria up to 100 uM; in short: as §1
[11] = Uncoupling of electron transport protein complex in alkyl pyridine carbonyldithiocarbazates-stimulated rat liver mitochondria up to 500 uM; in short: as §1
[12] = species on record: Rattus norvegicus; test: Respiration rate of electron transport protein complex in rat liver mitochondria […] assessed as oxygen consumption at 6 uM in presence of ascorbate and TMPD; in short: as §2

Activity [1]	other results	SMILES
140 µM		CCCCCCCSC(=S)NN
3.7 µM		CCCCCCCCSC(=S)NNC(=O)c1ccccn1
370 µM		CCCSC(=S)NNC(=O)c1cccnc1
0.86 µM	Activity [2]: 214 min⁻¹; Activity [3]: 278 min⁻¹; Activity [4]: 178 min⁻¹; Activity [5]: 222 min⁻¹; Activity [6]: 250 min⁻¹; Activity [7]: 361 min⁻¹	CCCCCCCCCSC(=S)NNC(=O)c1ccncc1
1.1 µM	Activity [8]: 263 min⁻¹; Activity [2]: 208 min⁻¹; Activity [9]: 300 min⁻¹; Activity [3]: 178 min⁻¹; Activity [4]: 125 min⁻¹; Activity [5]: 227 min⁻¹; Activity [6]: 236 min⁻¹; Activity [7]: 250 min⁻¹	CCCCCCCCCSC(=S)NNC(=O)c1cccnc1
	Activity [10]: inactive	CCCCCCCSC(=S)N(C)NC(=O)c1ccccn1
90 µM		CCCCCSC(=S)NNC(=O)c1ccccn1
1000 µM		CCSC(=S)NNC(=O)c1cccnc1
89 µM		CCCCCCSC(=S)NNC(=O)c1cccnc1
4.7 µM		CCCCCCCSC(=S)NNC(=O)c1ccccn1
350 µM		CCCCCCSC(=S)NN
14 µM		CCCCCCCSC(=S)NNC(=O)c1cccnc1
290 µM		CCCSC(=S)NNC(=O)c1ccccn1
240 µM		CCCCSC(=S)NNC(=O)c1ccccn1
62.5 µM		CCCCSC(=S)NNC(=O)c1ccncc1
	Activity [10]: inactive	CCCCCCCCCSC(=S)N(C)NC(=O)c1ccccn1
2160 µM		CSC(=S)NNC(=O)c1cccnc1
1.3 µM		CCCCCCCCSC(=S)NNC(=O)c1cccnc1

Activity [1]	other results	SMILES
50 µM		CCCCCCSC(=S)NNC(=O)c1ccccn1
109 µM		CCCSC(=S)NNC(=O)c1ccncc1
105 µM		CCCCCSC(=S)NNC(=O)c1cccnc1
	Activity [10]: inactive	CCCCCCSC(=S)N(C)NC(=O)c1ccccn1
1.95 µM		CCCCCCCSC(=S)NNC(=O)c1ccncc1
1200 µM		CCSC(=S)NNC(=O)c1ccncc1
	Activity [11]: inactive	CCCCCSC(=S)N(C)NC(=O)c1ccccn1
1280 µM		CCSC(=S)NNC(=O)c1ccccn1
6.58 µM		CCCCCCSC(=S)NNC(=O)c1ccncc1
17.5 µM		CCCCCSC(=S)NNC(=O)c1ccncc1
2.9 µM	Activity [8]: 180 min⁻¹; Activity [2]: 220 min⁻¹; Activity [9]: 250 min⁻¹; Activity [12]: 248 min⁻¹; Activity [3]: 111 min⁻¹; Activity [4]: 89 min⁻¹; Activity [7]: 167 min⁻¹	CCCCCCCCCS/C(S)=N/NC(=O)c1ccccn1
360 µM		CCCCSC(=S)NNC(=O)c1cccnc1
	Activity [10]: inactive	CCCCCCCCSC(=S)N(C)NC(=O)c1ccccn1
1900 µM		CSC(=S)NNC(=O)c1ccncc1
0.84 µM		CCCCCCCCSC(=S)NNC(=O)c1ccncc1
1870 µM		CSC(=S)NNC(=O)c1ccccn1
900 µM		CCCCCSC(=S)NN
